# Assay: Toxicity liver stage against HepG2, at 10uM
# Format: cell-based
# Set-up: test concentration 10 uM, cell line HepG2-A16-CD81EGFP
# Conditions: human, HepG2-A16-CD81EGFP cells; read-out: INHIBITION
# How it was run: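 Uninfected HepG2-A16-CD81EGFP cells, 3 × 10^3 per well, 1536-well, plated on prespotted compound at 10 μM final, parasite-free screening media added to match infected plates; puromycin 10 μM positive, DMSO 0.5% negative; run in parallel with 48 h PbLuc assay at 37 °C, 5% CO2; viability by CellTiter-Glo luminescence, normalized to controls.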
row,Compound,cytotoxicity at 10 µM
1,COCCn1ccc2c(NC(=O)C(C)C)cccc21,1.01%
2,Cc1cc2cc(CNC(=O)c3cnn4c3OCCC4)ccc2[nH]1,6.59%
3,CCOc1ccc(NC(=O)CN2CCN(c3nccn3C)CC2)cc1,4.05%
4,O=C(NCC(Cc1cccc(F)c1)N1CCCC1=O)c1ccccc1 (stereo unspecified),-12.2%
5,O=C(CCn1ccc2cc(Br)ccc21)NCc1ccc(C(=O)O)cc1,-11.8%
6,Cc1noc(C)c1CN1CCCC2(CCN(C(=O)CC3CC3)C2)C1 (stereo unspecified),7.71%
7,Cc1cccnc1NC(=O)C(C)Cn1nc(C(F)(F)F)cc1C (stereo unspecified),5.89%
8,CCCc1noc(C(C)N2CCN(CCn3ccccc3=O)CC2)n1 (stereo unspecified),5.6%
9,Cc1cnc(N2CCN(C(C)C(N)=O)CC2)nc1 (stereo unspecified),0.399%
10,NCC(CO)Cc1ccc(OC(F)(F)F)cc1 (stereo unspecified),8.65%
11,CN(C)C1CCN(C(=O)C2SCCc3ccccc32)CC1 (stereo unspecified),-4.67%
12,Cc1cc(C2CCCN2Cc2ccc(S(=O)(=O)N3CCCC3)o2)on1 (stereo unspecified),-11.9%
13,CC(C)(O)CN1CCN(C(=O)c2cccn2Cc2ccncc2)CC1,-2.59%
14,CCN(Cc1ccc2c(c1)OCO2)C(=O)c1ccc(=O)n(C)c1,15.9%
15,Cn1ccnc1COc1ccc(COC(=O)C2CCCO2)cc1 (stereo unspecified),-1.39%
16,O=C(CS(=O)(=O)C1CCCC1)NC1CCc2nccn2C1 (stereo unspecified),-17%
17,CC(C)N(CCNC(=O)c1ccc(S(=O)(=O)NC2CC2)cc1)C(C)C,-65.8%
18,CNC(=O)c1ccc(-c2ccccc2)n1C,-1.6%
19,CNC(=O)C(CCSC)NC(=O)c1ccc2ccccc2n1 (stereo unspecified),-1.35%
20,CC(COCC(F)(F)F)NC(=O)c1ccc(-c2ccco2)[nH]c1=O (stereo unspecified),-20.1%
21,Cn1cc(NC(=O)Nc2ccccn2)cc(Cl)c1=O,-7.82%
22,C=C(C)COc1cccc(C(=O)N(CC)Cc2nccn2C)c1,-4.69%
23,CNc1ncc(CN(C)C(=O)c2cccc(CC3CCNCC3)c2)cn1,-19.7%

row,Compound,cytotoxicity at 10 µM
1,NCCc1nc(N(Cc2nccs2)C2CC2)c2ccccc2n1,-16.1%
2,Cn1cc(CN2CCCN(CCCc3ccccc3)CC2)cn1,-50.8%
3,Cc1ccc(CN(CCN(C)C)C(=O)Nc2cc(C(N)=O)ccc2C)s1,13.1%
4,Cc1ccsc1CN(c1nc(CCN)nc2ccccc12)C1CC1,11.7%
5,CC(C)=Cc1c(-c2ccccc2)ncn1CCS(C)(=O)=O,-3.15%
6,Cc1ccc(-c2ccnc(NCC3(N(C)C)CCOCC3)n2)c(C)n1,13.1%
7,O=C1CC2(CCN(C(=O)c3ccc4c(c3)CCCO4)C2)C(=O)N1 (stereo unspecified),3.67%
8,Cc1cc(=O)[nH]c(-c2cccc(CN3CCCN4CCCC4C3)c2)n1 (stereo unspecified),1.46%
9,Cc1nc(N2CCN(C(=O)c3ccccc3)CC2)c2cnn(C)c2n1,-11.5%
10,Cc1noc(CN(C)Cc2ccc3c(c2)OCO3)n1,-13.2%
11,Cc1noc(C)c1CN1CCC(N(C)Cc2nnc(C3CC3)n2C)C1 (stereo unspecified),-4.03%
12,Cc1nc(C)n(CC2CCCN(Cc3ccc(F)cc3C#N)C2)n1 (stereo unspecified),-10.8%
13,N#Cc1ccc(CCC(=O)N2CCCC(n3cncn3)C2)cc1 (stereo unspecified),-7.79%
14,Cc1nsc2ncc(C(=O)N3CCCC3c3cnn(C)c3)cc12 (stereo unspecified),-1.8%
15,Cn1cc(C(=O)N2CCCC2c2noc(C3CC3)n2)c2ccccc21 (stereo unspecified),-0.249%
16,CN1C(=O)Cc2cc(-c3csc(CCN4CCOC4=O)n3)ccc21,-11.5%
17,CC(c1cc(F)ccc1F)N1CCN(Cc2nccn2C)CC1 (stereo unspecified),-15.6%
18,Cc1nn2cccnc2c1C(=O)N1CCCC(n2cccn2)C1 (stereo unspecified),-35.9%
19,O=C(Cc1ccc2c(c1)OCCO2)NCc1ccc(-n2cncn2)nc1,-20.5%
20,OC(CN1CCCCCCC1)c1ccc(OC(F)(F)F)cc1 (stereo unspecified),-11.2%
21,CCc1ccc(C(=O)N2CCN(c3nc(C)cc(OC)n3)CC2)o1,-18.7%
22,CCOCC1CN(C(=O)c2cccn2C)Cc2cnn(CC3CC3)c21 (stereo unspecified),8.37%
23,CN(C)C(=O)CN1C[C@H]2CC[C@@H](C1)N(Cc1ccc(Cl)cc1Cl)C2,-10.2%
